Assays:
Conditions in all cases: in vivo
[1] = tested on: Rattus norvegicus; experiment: The biodistribution of the [125I]-labeled compound in rats after intravenous injection was evaluated in liver at 0.25 hr; value ranges from 0.19-0.27 (ID.kg/g); assay type: ADME, organism-based
How it was run: (§1)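 Male Sprague-Dawley rats (250–300 g), under ether anesthesia, given 10–15 μCi of the NCA ¹²⁵I-labeled agent iv in 0.1 mL saline. Groups of N = 3 were killed at 0.25, 1 or 4 h. Blood and tissues were removed, weighed and counted in a γ-well scintillation counter. Values are mean % ID·kg/g (range).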

[2] = tested on: Rattus norvegicus; experiment: The biodistribution of the [125I]-labeled compound in rats after intravenous injection was evaluated in blood at 0.25 hrs (ID.kg/g); assay type: ADME, organism-based
How it was run: (§2)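 Male Sprague-Dawley rats (250–300 g) under ether anesthesia were given an iv injection of no-carrier-added 125I-labelled agent (10–15 μCi in 0.1 mL saline). The agent was iodinated with chloramine-T in acetate buffer and purified by C-18 HPLC. Groups of N = 3 were killed at 0.25, 1 and 4 h. Blood and tissues were weighed and γ-counted. Values are % ID·kg/g, mean (range).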

[3] = tested on: Rattus norvegicus; experiment: The biodistribution of the [125I]-labeled compound in rats after intravenous injection was evaluated in fat at 0.25 hr (ID. kg/g); assay type: ADME, organism-based, Adipose tissue; how it was run: as §2
[4] = tested on: Rattus norvegicus; experiment: The biodistribution of the [125I]-labeled compound in rats after intravenous injection was evaluated in adrenal at 0.25 hrs; value ranges from 0.58-0.61 (ID.kg/g); assay type: ADME, organism-based; how it was run: as §2
[5] = tested on: Rattus norvegicus; experiment: The biodistribution of the [125I]-labeled compound in rats after intravenous injection was evaluated in adrenal at 4.00 hrs; value ranges from 0.90-0.97 (ID.kg/g); assay type: ADME, organism-based; how it was run: as §2
[6] = tested on: Rattus norvegicus; experiment: The biodistribution of the [125I]-labeled compound in rats after intravenous injection was evaluated in lung at 1.00 hrs; value ranges from 0.33-0.37 (ID.kg/g); assay type: ADME, organism-based; how it was run: as §1
[7] = tested on: Rattus norvegicus; experiment: The biodistribution of the [125I]-labeled compound in rats after intravenous injection was evaluated in kidney at 0.25 hr; value ranges from 0.37-0.45 (ID.kg/g); assay type: ADME, organism-based; how it was run: as §1
[8] = tested on: Rattus norvegicus; experiment: The biodistribution of the [125I]-labeled compound in rats after intravenous injection was evaluated in heart at 1.00 hrs (ID.kg/g); assay type: ADME, organism-based; how it was run: as §2
[9] = tested on: Rattus norvegicus; experiment: The biodistribution of the [125I]-labeled compound in rats after intravenous injection was evaluated in liver at 4.00 hrs; value ranges from 0.42-0.55 (ID.kg/g); assay type: ADME, organism-based; how it was run: as §1
[10] = tested on: Rattus norvegicus; experiment: The biodistribution of the [125I]-labeled compound in rats after intravenous injection was evaluated in lung at 0.25 hrs; value ranges from 0.55-0.57 (ID.kg/g); assay type: ADME, organism-based; how it was run: as §1
[11] = tested on: Rattus norvegicus; experiment: The biodistribution of the [125I]-labeled compound in rats after intravenous injection was evaluated in thyroid at 4.00 hrs; value ranges from 3.21-5.02 (ID.kg/g); assay type: ADME, organism-based, Thyroid gland
How it was run: (§3)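 Male Sprague-Dawley rats (250–300 g) under ether anesthesia given iv 0.1 mL saline containing 10–15 μCi of NCA ¹²⁵I-labeled agent (chloramine-T iodination, HPLC-purified). Groups of 3 killed at 0.25, 1 and 4 h. Blood and tissues excised, weighed and γ-counted. Values are mean (range) of % injected dose × body mass (kg) per gram of tissue.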

[12] = tested on: Rattus norvegicus; experiment: The biodistribution of the [125I]-labeled compound in rats after intravenous injection was evaluated in muscle at 1.00 hrs (ID.kg/g); assay type: ADME, organism-based, Muscle tissue; how it was run: as §3
[13] = tested on: Rattus norvegicus; experiment: The biodistribution of the [125I]-labeled compound in rats after intravenous injection was evaluated in adrenal at 1.00 hrs; value ranges from 0.83-0.85 (ID.kg/g); assay type: ADME, organism-based; how it was run: as §2
[14] = tested on: Rattus norvegicus; experiment: The biodistribution of the [125I]-labeled compound in rats after intravenous injection was evaluated in kidney at 1.00 hrs; value ranges from 0.29-0.35 (ID.kg/g); assay type: ADME, organism-based; how it was run: as §1
[15] = tested on: Rattus norvegicus; experiment: The biodistribution of the [125I]-labeled compound in rats after intravenous injection was evaluated in brain at 1.00 hrs; value ranges from 0.23-0.32 (ID.kg/g); assay type: ADME, organism-based; how it was run: as §2
[16] = tested on: Rattus norvegicus; experiment: The biodistribution of the [125I]-labeled compound in rats after intravenous injection was evaluated in blood at 1.00 hrs (ID.kg/g); assay type: ADME, organism-based; how it was run: as §2
[17] = tested on: Rattus norvegicus; experiment: The biodistribution of the [125I]-labeled compound in rats after intravenous injection was evaluated in brain at 0.25 hrs (ID.kg/g); assay type: ADME, organism-based; how it was run: as §2
[18] = tested on: Rattus norvegicus; experiment: The biodistribution of the [125I]-labeled compound in rats after intravenous injection was evaluated in heart at 0.25 hrs; value ranges from 0.11-0.15 (ID.kg/g); assay type: ADME, organism-based; how it was run: as §2
[19] = tested on: Rattus norvegicus; experiment: The biodistribution of the [125I]-labeled compound in rats after intravenous injection was evaluated in muscle at 4.00 hrs (ID.kg/g); assay type: ADME, organism-based, Muscle tissue; how it was run: as §3
[20] = tested on: Rattus norvegicus; experiment: The biodistribution of the [125I]-labeled compound in rats after intravenous injection was evaluated in lung at 4.00 hrs; value ranges from 0.19-0.25 (ID.kg/g); assay type: ADME, organism-based; how it was run: as §1
[21] = tested on: Rattus norvegicus; experiment: The biodistribution of the [125I]-labeled compound in rats after intravenous injection was evaluated in liver at 1.00 hrs; value ranges from 0.34-0.44 (ID.kg/g); assay type: ADME, organism-based; how it was run: as §1
[22] = tested on: Rattus norvegicus; experiment: The biodistribution of the [125I]-labeled compound in rats after intravenous injection was evaluated in thyroid at 0.25 hrs; value ranges from 1.12-1.29 (ID.kg/g); assay type: ADME, organism-based, Thyroid gland; how it was run: as §3
[23] = tested on: Rattus norvegicus; experiment: The biodistribution of the [125I]-labeled compound in rats after intravenous injection was evaluated in muscle at 0.25 hrs (ID.kg/g); assay type: ADME, organism-based, Muscle tissue; how it was run: as §3
[24] = tested on: Rattus norvegicus; experiment: The biodistribution of the [125I]-labeled compound in rats after intravenous injection was evaluated in brain at 4.00 hrs; value ranges from 0.17-0.21 (ID.kg/g); assay type: ADME, organism-based; how it was run: as §2
[25] = tested on: Rattus norvegicus; experiment: The biodistribution of the [125I]-labeled compound in rats after intravenous injection was evaluated in heart at 4.00 hrs; value ranges from 0.05-0.06 (ID.kg/g); assay type: ADME, organism-based; how it was run: as §1
[26] = tested on: Rattus norvegicus; experiment: The biodistribution of the [125I]-labeled compound in rats after intravenous injection was evaluated in kidney at 4.00 hrs; value ranges from 0.18-0.23 (ID.kg/g); assay type: ADME, organism-based; how it was run: as §1
[27] = tested on: Rattus norvegicus; experiment: The biodistribution of the [125I]-labeled compound in rats after intravenous injection was evaluated in fat at 4.00 hrs (ID.kg/g); assay type: ADME, organism-based, Adipose tissue; how it was run: as §2
[28] = tested on: Rattus norvegicus; experiment: The biodistribution of the [125I]-labeled compound in rats after intravenous injection was evaluated in blood at 4.00 hrs (ID.kg/g); assay type: ADME, organism-based; how it was run: as §2
[29] = tested on: Rattus norvegicus; experiment: The biodistribution of the [125I]-labeled compound in rats after intravenous injection was evaluated in thyroid at 1.00 hrs; value ranges from 1.22-1.36 (ID.kg/g); assay type: ADME, organism-based, Thyroid gland; how it was run: as §3
[30] = tested on: Rattus norvegicus; experiment: The biodistribution of the [125I]-labeled compound in rats after intravenous injection was evaluated in fat at 1.00 hrs (ID.kg/g); assay type: ADME, organism-based, Adipose tissue; how it was run: as §2

## CC(C)CN1CCN(c2ccc(I)cc2)CC1
[1]
  Biodistribution: 0.27%
[2]
  Biodistribution: 0.01 % ID·kg/g
[3]
  Biodistribution: 0.02 % ID·kg/g
[4]
  Biodistribution: 0.61%
[5]
  Biodistribution: 0.97%
[6]
  Biodistribution: 0.37%
[7]
  Biodistribution: 0.45%
[8]
  Biodistribution: 0.09%
[9]
  Biodistribution: 0.55%
[10]
  Biodistribution: 0.57%
[11]
  Biodistribution: 5.02%
[12]
  Biodistribution: 0.02 %ID·kg/g
[13]
  Biodistribution: 0.85%
[14]
  Biodistribution: 0.35%
[15]
  Biodistribution: 0.32%
[16]
  Biodistribution: 0.01 % ID·kg/g
[17]
  Biodistribution: 0.25%
[18]
  Biodistribution: 0.15%
[19]
  Biodistribution: 0.03 %ID·kg/g
[20]
  Biodistribution: 0.25%
[21]
  Biodistribution: 0.44%
[22]
  Biodistribution: 1.29%
[23]
  Biodistribution: 0.03 % ID·kg/g
[24]
  Biodistribution: 0.21%
[25]
  Biodistribution: 0.07%
[26]
  Biodistribution: 0.23%
[27]
  Biodistribution: 0.04%
[28]
  Biodistribution: 0.01 % ID·kg/g
[29]
  Biodistribution: 1.36%
[30]
  Biodistribution: 0.02 % ID·kg/g

— ChEMBL document CHEMBL1123589, “Phenylpiperazine-based radiopharmaceuticals for brain imaging. 3. Synthesis and evaluation of radioiodinated 1-alkyl-4-phenylpiperazines” (J Med Chem, 1987)
